Published values pooled from the literature.
Protocols differ between the studies behind these lines.
Target: Serine/threonine-protein kinase Chk1 (CHEK1, Homo sapiens, UniProt O14757)
Sequence (O14757 1-476, as in one of the studies): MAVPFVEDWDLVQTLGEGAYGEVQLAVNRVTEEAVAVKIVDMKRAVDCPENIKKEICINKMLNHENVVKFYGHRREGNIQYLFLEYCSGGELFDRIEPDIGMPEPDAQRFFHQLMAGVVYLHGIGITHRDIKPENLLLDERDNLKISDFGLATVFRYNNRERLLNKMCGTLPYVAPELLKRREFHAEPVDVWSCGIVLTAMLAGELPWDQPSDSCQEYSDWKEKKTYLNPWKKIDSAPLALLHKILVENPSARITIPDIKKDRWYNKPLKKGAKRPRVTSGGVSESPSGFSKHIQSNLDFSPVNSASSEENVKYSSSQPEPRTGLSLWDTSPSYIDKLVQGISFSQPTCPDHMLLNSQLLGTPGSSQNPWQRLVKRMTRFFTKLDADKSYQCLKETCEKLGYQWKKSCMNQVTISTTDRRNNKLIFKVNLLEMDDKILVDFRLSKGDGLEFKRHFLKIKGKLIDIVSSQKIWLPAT

SMILES	test	conditions	quantity	value
O=c1[nH]c2ccccc2n1C1CCN(Cc2ccc(-c3[nH]c4cc5ncnc5cc4nc3-c3ccccc3)cc2)CC1	cell-free assay	0.5 µM	remaining signal	107%
Cn1cc(-c2cccc(N3CCc4c(sc5c4CC(C)(C)C5)C3=O)c2CO)cc(Nc2ccncn2)c1=O	enzyme activity, inhibitor	1 µM	inhibition	1%
Nc1ncc(-c2nc(N3CCOCC3)nc(N3CCOCC3)n2)c(C(F)F)n1	binding, competition with immobilised ligand	10 µM	remaining binding	67%
COc1cc(Nc2ncc(F)c(Nc3ccc4c(n3)NC(=O)C(C)(C)O4)n2)cc(OC)c1OC	binding, competition with immobilised ligand	10 µM	inhibition	62%
Cc1nn(C)cc1-c1nc2c(N3CCN(Cc4ccc(Cl)cc4)CC3)c(Cl)cnc2[nH]1	binding, competition with immobilised ligand	1 µM	remaining binding	100%
CC(C)(C)c1cc(C=C(C#N)C#N)cc(Br)c1O	enzyme activity, inhibitor	0.5 µM	remaining activity	100%
Cn1cncc1[C@@](O)(COc1ccc(C#N)cc1-c1ccc(OC(F)(F)F)cc1)c1ccc(C#N)cc1	cell-free assay, competition with immobilised ligand	1 µM	remaining binding	100%
C#Cc1n[nH]c2c(-c3cn([C@@H](C)c4ccccn4)c(=O)[nH]c3=O)cc(F)cc12	enzyme activity, inhibitor	0.1 µM	inhibition	-3.2%
Cn1cc(-c2cc(F)cc(N3CCn4c(cc5c4CCCC5)C3=O)c2CO)cc(Nc2ccc(N3CCN(C4COC4)CC3)cn2)c1=O	enzyme activity, inhibitor	0.1 µM	inhibition	2%
COc1ncccc1-c1cnn2ccc(N3CCN(C(=O)OC(C)C)CC3)nc12	binding, competition with immobilised ligand	1 µM	remaining binding	100%
C#Cc1n[nH]c2c(-c3cn([C@@H](C)c4ccccc4)c(=O)[nH]c3=O)cc(F)cc12	enzyme activity, inhibitor	0.1 µM	inhibition	-1.2%
